{"source": "paper PMC8056739", "about": "(British Journal of Clinical Pharmacology, 2020)", "key": {"[1]": {"conditions": "cited from earlier work"}, "[2]": {"assay": "Prior population PK model of peficitinib in healthy volunteers", "assay_type": "in vivo", "conditions": "human, plasma, oral, 150 mg", "in_short": "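Healthy-volunteer plasma levels from five clinical pharmacology studies, excluding renal/hepatic-impairment subjects. Validated LC–MS/MS (LLOQ 0.25 ng/mL), BLQ values unused. NONMEM, FOCE with interaction. 2-compartment model, five absorption schemes compared, exponential IIV, proportional residual. Covariates tested on CL: age, weight, MDRD eGFR, liver enzymes, bilirubin. Selection stepwise (forward .01, backward .001). Assessed by goodness-of-fit plots and visual predictive check.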"}, "[3]": {"assay": "Population PK model of peficitinib in RA patients", "assay_type": "in vivo, human", "in_short": "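RA patients' plasma levels measured by validated LC–MS/MS (LLOQ 0.25 ng/mL) from trough and post-dose samples. BLQ values, samples >48 h after dosing (or <19 h in RAJ1), and outliers (>mean+3×SD of log trough per arm) were excluded. NONMEM, FOCE with interaction, healthy-volunteer model as prior (NWPRI penalty). 2-compartment model, exponential IIV, proportional residual. Stepwise covariate selection, power function centred on mean. 1000 bootstrap runs.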"}, "[4]": {"conditions": "RA patient model, 1000 bootstrap runs"}, "[5]": {"conditions": "RA patient model, √(exp(ω^2)-1) × 100"}}, "note": "“And” between values parts separate entries of the source, which are not always exact repeats. Equal values may be shown once.", "data": [{"smiles": "NC(=O)c1cnc2[nH]ccc2c1N[C@@H]1[C@@H]2CC3C[C@H]1C[C@@](O)(C3)C2", "note": "[peficitinib]", "values": [{"measurement": "Exposure in healthy Japanese compared with Caucasian", "setting": "[1]", "value": "greater"}, {"measurement": "Mean exposure in subjects with moderate hepatic impairment", "setting": "[1]", "value": "increases"}, {"measurement": "Mean AUCinf", "setting": "[1]; healthy subjects, single dose 450 mg", "value": 4660, "unit": "ng·h/mL"}, {"measurement": "Tolerability", "setting": "[1]; healthy subjects, single dose up to 450 mg", "value": "tolerability was shown"}, {"measurement": "Dose proportionality of exposure", "setting": "[1]; healthy volunteers, single doses 3–300 mg", "value": "dose‐proportional exposure"}, {"measurement": "Increase of AUCinf by food intake", "setting": "[1]; healthy volunteers", "value": "27% and 36% and 27–36%"}, {"measurement": "Mean terminal half-life (t1/2)", "setting": "[1]; healthy volunteers", "value": "2.8 to 12.9", "unit": "h"}, {"measurement": "Time to maximum observed concentration (Tmax)", "setting": "[1]; healthy volunteers", "value": "1.0 to 1.8", "unit": "h"}, {"measurement": "Urinary excretion of peficitinib, share of the oral dose", "setting": "[1]; healthy volunteers", "value": "9–15%"}, {"measurement": "Exposure in subjects with versus without renal impairment", "setting": "[1]; single, oral 150 mg dose", "value": "comparable"}, {"measurement": "clearance", "setting": "[2]", "value": 1390, "unit": "mL/min"}, {"measurement": "ALAG, absorption lag time (estimate)", "setting": "[3]; RA patient model", "value": 0.132, "unit": "h"}, {"measurement": "D, duration of zero-order absorption (estimate)", "setting": "[3]; RA patient model", "value": 1.37, "unit": "h"}, {"measurement": "Ka, first-order absorption rate constant (estimate)", "setting": "[3]; RA patient model", "value": 5.83, "unit": "L/h"}, {"measurement": "Vc, apparent distribution volume of the central compartment (estimate)", "setting": "[3]; RA patient model", "value": 280, "unit": "L"}, {"measurement": "Vp, apparent distribution volume of the peripheral compartment (estimate)", "setting": "[3]; RA patient model", "value": 122, "unit": "L"}, {"measurement": "CL, apparent total systemic clearance (estimate)", "setting": "[3]; RA patient model, population estimate, oral", "value": 91.7, "unit": "L/h"}, {"measurement": "ALAG, bootstrap median", "setting": "[3]; [4]", "value": 0.132, "unit": "h"}, {"measurement": "D, bootstrap median", "setting": "[3]; [4]", "value": 1.36, "unit": "h"}, {"measurement": "Ka, bootstrap median", "setting": "[3]; [4]", "value": 5.82, "unit": "L/h"}, {"measurement": "Q, bootstrap median", "setting": "[3]; [4]", "value": 10.2, "unit": "L/h"}, {"measurement": "Vc, bootstrap median", "setting": "[3]; [4]", "value": 279, "unit": "L"}, {"measurement": "Vp, bootstrap median", "setting": "[3]; [4]", "value": 122, "unit": "L"}, {"measurement": "Covariate eGFR on CL (exponent of power function, estimate)", "setting": "[3]; RA patient model, eGFR centred at 91.5 mL/min/1.73m^2", "value": 0.213}, {"measurement": "Covariate LYM (lymphocyte count) on CL (exponent of power function, estimate)", "setting": "[3]; RA patient model, lymphocyte count centred at 1550 10^6/L", "value": "−0.104"}, {"measurement": "Interindividual variability of CL", "setting": "[3]; [5]", "value": 25.7, "unit": "%"}, {"measurement": "Interindividual variability of Vc", "setting": "[3]; [5]", "value": 39.2, "unit": "%"}, {"measurement": "clearance", "setting": "[3]; human, plasma, oral", "value": 1530, "unit": "mL/min"}, {"measurement": "Model predicted mean change in CL from population mean CL", "setting": "[3]; patients with observed maximum eGFR of 188 mL/min/1.73m^2", "value": 16.7, "unit": "%"}, {"measurement": "Model predicted mean change in CL from population mean CL", "setting": "[3]; patients with observed maximum lymphocyte count of 4600 10^6/L", "value": "−10.7", "unit": "%"}, {"measurement": "Model predicted mean change in CL from population mean CL", "setting": "[3]; patients with observed minimum eGFR of 36.4 mL/min/1.73m^2", "value": "−17.8", "unit": "%"}, {"measurement": "Model predicted mean change in CL from population mean CL", "setting": "[3]; patients with observed minimum lymphocyte count of 500 10^6/L", "value": 12.3, "unit": "%"}]}]}
